Pf Dd2 inh – P. falciparum Dd2 growth inhibition. SYBR Green, 72 h; active compounds read low. activity change, % at 10 µM. 94,000 compounds, 2.3% hits. AID 1159554; in the data active means activity change below about -80%; inconclusive means no clear call, values can overlap the other calls
T cruzi growth-1 – blocks T. cruzi growth in NIH3T3 culture; T. cruzi beta-gal in NIH3T3, GalScreen luminescence, 90 h; inhibition, % at 8.34 µM; 77,000 compounds, 5.9% hits; AID 624255;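 active means mean inhibition above about 93%, with at least 55% of replicates each passing it, limit read from the data, passing the limit was not always enough; inconclusive means only one of those two conditions holds; inactive means neither condition holds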
KDM4C inh – KDM4C (human) demethylase inhibition; GST-KDM4C 2-372, H3K9me3 peptide, LANCE TR-FRET; inhibition, % at 12.5 µM; 96,000 compounds, 0.15% hits; AID 720574;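 active means mean replicate inhibition above about 25%, with at least 55% of replicates also reaching it, limit read from the data, passing the limit was not always enough; inconclusive means only one of those two conditions met; inactive means neither condition met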
Target sequence (Q9H3R0 2-372 limits assumed): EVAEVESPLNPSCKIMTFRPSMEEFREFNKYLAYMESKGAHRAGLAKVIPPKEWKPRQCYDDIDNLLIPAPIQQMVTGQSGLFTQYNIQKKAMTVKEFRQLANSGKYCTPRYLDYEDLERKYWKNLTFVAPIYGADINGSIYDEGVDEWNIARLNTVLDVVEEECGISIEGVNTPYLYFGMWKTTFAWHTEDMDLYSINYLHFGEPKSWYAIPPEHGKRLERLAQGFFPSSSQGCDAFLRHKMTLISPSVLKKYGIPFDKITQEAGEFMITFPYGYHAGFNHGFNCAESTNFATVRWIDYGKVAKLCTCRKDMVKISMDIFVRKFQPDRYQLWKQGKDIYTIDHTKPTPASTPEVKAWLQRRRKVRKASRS
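reagent = H3K9me3 peptide substrate, Fe(II), 2-oxoglutarate | system = GST-tagged GASC-1 (JMJD2C) catalytic fragment, aa 2-372 | amount = enzyme final amount 10 nM | read-out = Fall in 671/618 emission ratio as inhibition | medium = HEPES buffer, pH 7.5, plus ascorbate | schedule = 30 min reaction, 60 min detection, RT | measured by = LANCE TR-FRET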
IDH1 mut inh – inhibitors of human IDH1 R132H | IDH1 R132H reductase, diaphorase/resazurin fluorescence, 60 min | inhibition, % at 10 µM | 70,000 compounds, 0.18% hits | AID 624101; in the data active means inhibition above about 34%; inconclusive means no clear call, values can overlap the other calls; inactive means below about 11%;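 further: 0% = DMSO and 100% = no enzyme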
T cruzi growth-2 – blocks T. cruzi growth in NIH3T3 host cells. T. cruzi beta-gal in NIH3T3, GalScreen luminescence, 90 h. inhibition, % at 8.35 µM. shares compounds with T cruzi growth-1. 5,600 compounds, 72% hits;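 active means mean replicate inhibition above about 95% and at least 55% of replicates individually reaching it, limit read from the data; inconclusive means only one of the two criteria is met; inactive means neither criterion is met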
T cruzi growth-3 – Trypanosoma cruzi proliferation inhibition | shares compounds with T cruzi growth-1 | 5,600 compounds, 21% hits | T. cruzi beta-gal in NIH3T3, GalScreen luminescence, 90 h | inhibition, % at 2.09 µM;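 active means mean inhibition above about 95%, with at least 55% of replicates also reaching it, limit read from the data; inconclusive means meets just one of the two conditions; inactive means meets neither condition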;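 further: plate controls were neutral control median for no effect and positive control median for full effect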
3T3 cytotox – NIH/3T3 (mouse) viability loss. shares compounds with T cruzi growth-1. NIH/3T3 viability, CellTiter-Glo ATP luminescence, 90 h. cytotoxicity (signal decrease), % at 8.35 µM. 5,600 compounds, 14% hits. AID 651742;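 active means mean signal decrease across replicates above about 35% based on untreated-well scatter, with enough replicates individually passing, limit read from the data; inconclusive means no rule stated though some were filed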;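 further: 0% = median of neutral control wells and 100% = median of positive control wells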
NIH3T3 tox 2 – cytotoxicity in mouse NIH/3T3 fibroblasts | shares compounds with T cruzi growth-1 | NIH/3T3 viability, CellTiter-Glo ATP luminescence, 90 h | inhibition, % at 24.9 µM | 5,600 compounds, 56% hits;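 active means mean loss of cell viability signal at or above a set limit, and enough replicates individually reaching it; inconclusive means meets only the mean limit or only the replicate share; inactive means meets neither condition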;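 further: 0% = median of neutral control wells and 100% = median of positive control wells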
The depositor's hits bear a star. The list is not random: actives were taken first. Their share in the collection is about 5.8%.

What do the screens show for `C[C@H]1CN([C@@H](C)CO)S(=O)(=O)c2ccc(C#CC3CC3)cc2O[C@H]1CN(C)Cc1cccc(F)c1`?
Pf Dd2 inh: -28; KDM4C inh: 9; IDH1 mut inh: -2

How did N#C[C@H]1[C@@H](c2ccc(C#Cc3ccccc3F)cc2)[C@H](CO)N1C(=O)C1CCCC1 do in these assays?
Pf Dd2 inh: -66; KDM4C inh: -2

What do the screens show for `O=C(CCc1nc(-c2ccccc2F)no1)Nc1ccccc1Cl`?
IDH1 mut inh: 0

How did COCC#Cc1ccc([C@@H]2[C@H](CO)N3CCCCN(Cc4cncnc4)C[C@@H]23)cc1 do in these assays?
Pf Dd2 inh: 19; T cruzi growth-1: inconclusive; KDM4C inh: 1; T cruzi growth-2: inconclusive; T cruzi growth-3: 34; 3T3 cytotox: -3; NIH3T3 tox 2: -10

How did CC(=O)N1CCCCN2[C@H](CO)[C@@H](c3ccc(C#Cc4ccccc4F)cc3)[C@@H]2C1 do in these assays?
Pf Dd2 inh: -24; T cruzi growth-1: 113*; KDM4C inh: 0; T cruzi growth-2: 108*; T cruzi growth-3: 40; 3T3 cytotox: 36*; NIH3T3 tox 2: 101*

Results for C[C@H]1CN([C@@H](C)CO)C(=O)c2cccc(NC(=O)c3ccc(-c4nccs4)cc3)c2O[C@H]1CN(C)C(=O)Nc1ccc(C(F)(F)F)cc1 ?
Pf Dd2 inh: -45; T cruzi growth-1: 95; KDM4C inh: -3

How did C[C@@H]1CCCCO[C@H](CN(C)C(=O)c2ccccc2)[C@@H](C)CN([C@@H](C)CO)C(=O)c2cc(NC(=O)Nc3ccc(C(F)(F)F)cc3)ccc2O1 do in these assays?
Pf Dd2 inh: -92*; T cruzi growth-1: inconclusive; KDM4C inh: 0; IDH1 mut inh: -1; T cruzi growth-2: 107*; T cruzi growth-3: 110*; 3T3 cytotox: -5; NIH3T3 tox 2: -9

Results for Cc1cc(=O)[nH]c(SCCOc2ccc(C(=O)c3ccccc3)cc2)n1 ?
IDH1 mut inh: 0

Results for OC[C@H]1[C@@H](c2ccc(C#Cc3cccnc3)cc2)[C@H]2CN(Cc3ccccc3F)CCCCN21 ?
Pf Dd2 inh: -58; T cruzi growth-1: inconclusive; KDM4C inh: 2; T cruzi growth-2: 106*; T cruzi growth-3: 92; 3T3 cytotox: 15; NIH3T3 tox 2: 74*

How did C[C@H](CO)N1C[C@H](C)[C@H](CN(C)Cc2ccc(-c3ccccc3)cc2)Oc2c(NC(=O)c3ccncc3)cccc2C1=O do in these assays?
Pf Dd2 inh: -73; T cruzi growth-1: 99*; KDM4C inh: -1; IDH1 mut inh: -10; T cruzi growth-2: 105*; T cruzi growth-3: inconclusive; 3T3 cytotox: 56*; NIH3T3 tox 2: 47*

Results for C[C@@H]1CN([C@H](C)CO)C(=O)c2cc(C3=CCCC3)cnc2O[C@@H]1CN(C)C(=O)Cc1ccncc1 ?
Pf Dd2 inh: -31; T cruzi growth-1: 96*; KDM4C inh: 0; T cruzi growth-2: 25; T cruzi growth-3: -13; 3T3 cytotox: -9; NIH3T3 tox 2: 28*

How did Cc1ccc(S(=O)(=O)N(C)CC(=O)Nc2ccccc2Cl)cc1 do in these assays?
IDH1 mut inh: 0

What do the screens show for `CN(C)C(=O)c1cccc(-c2ccc([C@@H]3[C@@H](CO)N(C(=O)C4CCC4)[C@H]3C#N)cc2)c1`?
Pf Dd2 inh: -5; T cruzi growth-1: 101*; KDM4C inh: -2; T cruzi growth-2: -25; T cruzi growth-3: 4; 3T3 cytotox: -15; NIH3T3 tox 2: 1

What do the screens show for `COc1ccc(S(=O)(=O)N(C)C[C@H]2OCCCC[C@@H](C)Oc3ccc(NC(=O)NC4CCCCC4)cc3C(=O)N([C@@H](C)CO)C[C@@H]2C)cc1`?
Pf Dd2 inh: -73; T cruzi growth-1: 96*; KDM4C inh: 0; T cruzi growth-2: 90; T cruzi growth-3: 37; 3T3 cytotox: -9; NIH3T3 tox 2: -2

How did C[C@@H]1CCCCO[C@@H](CN(C)Cc2ccccc2)[C@H](C)CN([C@H](C)CO)C(=O)c2cc(NC(=O)Nc3ccccc3)ccc2O1 do in these assays?
Pf Dd2 inh: -76; T cruzi growth-1: 103*; KDM4C inh: 0; IDH1 mut inh: -4; T cruzi growth-2: 106*; T cruzi growth-3: 70; 3T3 cytotox: 8; NIH3T3 tox 2: 105*

Results for C[C@@H]1CCCCO[C@@H](CN(C)C(=O)c2ccccc2)[C@@H](C)CN([C@H](C)CO)C(=O)c2cc(NC(=O)Nc3ccc(C(F)(F)F)cc3)ccc2O1 ?
Pf Dd2 inh: 2; T cruzi growth-1: 117; KDM4C inh: 0; IDH1 mut inh: -1

Results for O=[N+]([O-])c1cccc(NC(=S)NCc2cn(-c3ccccc3)nc2-c2ccccc2)c1 ?
IDH1 mut inh: 0

How did COc1cccc2cc(C(=O)CC3(O)C(=O)N(Cc4ccccc4)c4ccc(Br)cc43)c(=O)oc12 (stereo not given) do in these assays?
IDH1 mut inh: 0

Results for CCCNC(=O)N1[C@H](C#N)[C@H](c2ccccc2)[C@H]1CO ?
Pf Dd2 inh: -39; T cruzi growth-1: 37; KDM4C inh: 0

How did Cc1cccc(-c2ccc([C@H]3[C@@H](CO)N4CCCCN(Cc5cccnc5)C[C@@H]34)cc2)c1 do in these assays?
Pf Dd2 inh: -9; T cruzi growth-1: 120*; KDM4C inh: 0; T cruzi growth-2: inconclusive; T cruzi growth-3: 74; 3T3 cytotox: 22; NIH3T3 tox 2: 103*

How did C[C@H]1CN([C@@H](C)CO)C(=O)c2cc(C#Cc3ccccc3F)cnc2O[C@@H]1CN(C)S(=O)(=O)c1ccccc1F do in these assays?
Pf Dd2 inh: -44; T cruzi growth-1: 115*; KDM4C inh: -4; IDH1 mut inh: 0; T cruzi growth-2: 111*; T cruzi growth-3: 76; 3T3 cytotox: 26; NIH3T3 tox 2: 43*

How did COc1ccc(-n2c(SCC(=O)Nc3ccccc3C)nc3ccccc3c2=O)cc1 do in these assays?
IDH1 mut inh: 0

Results for COc1ccc(NC(=O)Nc2ccc3c(c2)C(=O)N([C@@H](C)CO)C[C@H](C)[C@H](CN(C)C(=O)Cc2ccccc2)OCCCC[C@H](C)O3)cc1 ?
Pf Dd2 inh: -66; T cruzi growth-1: inconclusive; KDM4C inh: 0; T cruzi growth-2: 112*; T cruzi growth-3: -4; 3T3 cytotox: -10; NIH3T3 tox 2: 3

What do the screens show for `C[C@@H]1CCCCO[C@H](CN(C)S(=O)(=O)c2ccc(F)cc2)[C@H](C)CN([C@H](C)CO)C(=O)c2cc(NS(=O)(=O)c3ccc(Cl)cc3)ccc2O1`?
Pf Dd2 inh: -57; T cruzi growth-1: 100*; KDM4C inh: 2; IDH1 mut inh: 1; T cruzi growth-2: 103*; T cruzi growth-3: 110*; 3T3 cytotox: -7; NIH3T3 tox 2: -13
